Results from ChEMBL document CHEMBL4414545, “Beta-Glucuronidase Catalyzes Deconjugation and Activation of Curcumin-Glucuronide in Bone” (J Nat Prod, 2019).
Activity calls are given as the source filed them. The calls are words filed in the database; no cut-off is given here.

Key:
Klotho = target: T1, Klotho (Homo sapiens, UniProt Q9UEF7); assay: Prodrug conversion assessed as recombinant human alpha-klotho mediated curcumin-glucuronide hydrolysis incubated for 24 hrs by LC-MS analysis; assay type: ADME
T1 sequence (Q9UEF7 whole entry): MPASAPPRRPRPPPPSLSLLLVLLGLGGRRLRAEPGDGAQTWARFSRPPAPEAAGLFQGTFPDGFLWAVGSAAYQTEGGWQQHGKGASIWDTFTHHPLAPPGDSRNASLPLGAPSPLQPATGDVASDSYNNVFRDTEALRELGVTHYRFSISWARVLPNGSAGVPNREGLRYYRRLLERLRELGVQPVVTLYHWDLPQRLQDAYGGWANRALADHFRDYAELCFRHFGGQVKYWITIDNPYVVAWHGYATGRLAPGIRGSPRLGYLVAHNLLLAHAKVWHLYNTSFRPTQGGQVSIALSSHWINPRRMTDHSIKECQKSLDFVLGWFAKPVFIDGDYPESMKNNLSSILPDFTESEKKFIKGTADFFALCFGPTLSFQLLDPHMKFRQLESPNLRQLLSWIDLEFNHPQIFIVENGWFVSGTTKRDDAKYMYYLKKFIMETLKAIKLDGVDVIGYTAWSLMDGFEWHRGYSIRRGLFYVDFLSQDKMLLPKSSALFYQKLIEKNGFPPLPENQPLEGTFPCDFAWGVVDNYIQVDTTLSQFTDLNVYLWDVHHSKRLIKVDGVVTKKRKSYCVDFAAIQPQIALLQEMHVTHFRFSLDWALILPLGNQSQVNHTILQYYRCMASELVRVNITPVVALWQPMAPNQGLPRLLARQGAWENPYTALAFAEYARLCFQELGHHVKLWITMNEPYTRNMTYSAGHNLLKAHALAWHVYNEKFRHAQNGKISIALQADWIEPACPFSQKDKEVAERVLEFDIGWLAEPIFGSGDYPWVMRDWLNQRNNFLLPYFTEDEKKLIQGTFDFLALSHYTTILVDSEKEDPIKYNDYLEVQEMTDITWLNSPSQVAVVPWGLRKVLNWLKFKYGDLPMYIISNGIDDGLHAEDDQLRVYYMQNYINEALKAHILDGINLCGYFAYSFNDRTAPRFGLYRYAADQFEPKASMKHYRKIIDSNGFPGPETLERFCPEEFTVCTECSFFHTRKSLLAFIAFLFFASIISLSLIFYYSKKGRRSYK
Outline: (§1)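 Recombinant human GUSB or α-klotho, 5 μg/mL (15 nM or 45 nM active enzyme), was incubated with curcumin-glucuronide (459 nM) for 24 h at 37°C at pH 5 in enzyme-optimized buffer. Reactions were stopped with HCl and extracted by HLB. Remaining glucuronide and formed aglycone were measured by LC/MS and expressed as % of enzyme-free control, n=3/group.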

Beta-glucuronidase [1] = target: T2, Beta-glucuronidase (Homo sapiens, UniProt P08236); assay: Prodrug conversion assessed as recombinant human C-terminal His6-tagged beta-glucuronidase mediated curcumin-glucuronide hydrolysis incubated for 24 hrs by LC-MS analysis; assay type: ADME; details: isolated protein; outline: as §1
T2 sequence (P08236 whole entry): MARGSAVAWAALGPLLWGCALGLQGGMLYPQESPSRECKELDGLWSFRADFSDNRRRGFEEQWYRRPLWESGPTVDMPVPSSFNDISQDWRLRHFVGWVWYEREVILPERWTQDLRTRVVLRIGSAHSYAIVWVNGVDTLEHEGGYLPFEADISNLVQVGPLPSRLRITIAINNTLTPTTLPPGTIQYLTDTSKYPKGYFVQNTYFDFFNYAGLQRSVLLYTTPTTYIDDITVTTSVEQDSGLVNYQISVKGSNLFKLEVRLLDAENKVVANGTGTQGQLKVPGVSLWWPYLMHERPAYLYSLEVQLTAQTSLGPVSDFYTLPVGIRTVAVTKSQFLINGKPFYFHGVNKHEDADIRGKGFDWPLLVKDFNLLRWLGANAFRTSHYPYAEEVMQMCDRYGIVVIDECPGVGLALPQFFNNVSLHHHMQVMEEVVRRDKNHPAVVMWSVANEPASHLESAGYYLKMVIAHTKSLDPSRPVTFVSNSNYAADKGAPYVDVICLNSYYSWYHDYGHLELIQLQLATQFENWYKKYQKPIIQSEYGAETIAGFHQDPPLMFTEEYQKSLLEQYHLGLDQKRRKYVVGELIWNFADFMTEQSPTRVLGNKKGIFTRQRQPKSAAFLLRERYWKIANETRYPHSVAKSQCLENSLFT

RAW264.7 = assay: Inhibition of RANKL-induced osteoclastogenesis in murine RAW264.7 cells assessed as formation of TRAP positive multinucleated osteoclasts at 30 uM pretreated for 4 hrs followed by RANKL addition measured after 72 hrs; assay type: functional, cell-based; details: Mus musculus
Outline: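 RAW 264.7 cells, used within 10 passages, were seeded at 5×10^3/well in DMEM with 10% FBS and allowed to adhere overnight at 37°C. Cells were pretreated 4 h with aglycone curcumin or curcumin-glucuronide, then given RANKL (50 ng/mL final) for 72 h. TRAP-positive multinucleated osteoclasts were counted, n=4/group.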

Beta-glucuronidase [2] = target: T3, Beta-glucuronidase (Mus musculus, UniProt P12265); assay: Prodrug conversion in C57BL/6J mouse bone marrow assessed as beta-glucuronidase mediated stabilization of aglycone curcumin at 0.5 uM administered via oral gavage incubated for 30 mins followed by resuspension in sodium acetate buffer at pH 5 measured after 2 hrs in presence of saccharolactone by LC-MS analysis; assay type: ADME; details: in vivo, pH 5, 0.5 µM
T3 sequence (P12265 whole entry): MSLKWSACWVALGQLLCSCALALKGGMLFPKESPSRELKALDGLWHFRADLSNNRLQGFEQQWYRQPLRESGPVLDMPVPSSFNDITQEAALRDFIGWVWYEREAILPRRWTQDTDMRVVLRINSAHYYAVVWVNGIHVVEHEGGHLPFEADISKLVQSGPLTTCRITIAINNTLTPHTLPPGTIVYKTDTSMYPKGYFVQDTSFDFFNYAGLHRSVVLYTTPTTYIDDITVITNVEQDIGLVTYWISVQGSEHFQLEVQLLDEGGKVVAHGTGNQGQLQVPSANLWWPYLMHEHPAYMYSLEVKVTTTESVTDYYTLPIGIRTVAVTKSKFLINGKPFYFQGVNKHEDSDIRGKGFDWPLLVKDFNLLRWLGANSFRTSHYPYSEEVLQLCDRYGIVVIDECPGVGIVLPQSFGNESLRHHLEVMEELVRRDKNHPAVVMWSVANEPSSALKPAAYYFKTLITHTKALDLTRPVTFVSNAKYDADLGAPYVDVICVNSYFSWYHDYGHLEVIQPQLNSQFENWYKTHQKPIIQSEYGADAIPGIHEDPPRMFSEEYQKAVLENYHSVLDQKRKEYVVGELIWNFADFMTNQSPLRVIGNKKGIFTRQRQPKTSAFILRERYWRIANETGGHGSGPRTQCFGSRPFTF

## COc1cc(/C=C/C(=O)CC(=O)/C=C/c2ccc(O[C@@H]3O[C@H](C(=O)O)[C@@H](O)[C@H](O)[C@H]3O)c(OC)c2)ccc1O
Klotho
  Drug metabolism: 75%
Beta-glucuronidase [1]
  Drug metabolism: > 99%
RAW264.7
  inhibition: inactive
Beta-glucuronidase [2]
  Drug metabolism: Metabolite_Detected
